Assay results reported in paper PMC2289653 (The Journal of Cell Biology, 1992).

Experiments:
[1] = biological target: kin-src binding to plasma membranes (src receptor); assay: Competition of kin-src membrane binding by peptides or polypeptides; set-up: species or system vole
Procedure, shortened: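 [35S]methionine-labelled chimera translated in rabbit reticulocyte lysate (90 min, 30°C; Triton X-100 0.075% final), then incubated 30 min at 20°C with 1T cell P100 membranes with increasing myristylated peptide. Also tested: 8-mer at 92 µM, 15-mer at 58 µM, or in vitro translated competitor polypeptide. Pellets at 100,000 g; gel slices counted. Pellet without membranes subtracted; untreated membranes set to 100%.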

[2] = system: del 15-263 binding to vole cell membranes (P100); assay: Competition of del 15-263 membrane binding by MGYsrc peptide
Procedure, shortened: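 In vitro translated [35S]methionine-labelled deletion mutant (rabbit reticulocyte lysate) incubated with vole P100 membranes with increasing myristylated src peptide. Binding quantitated by gel slice scintillation counting, pellet without membranes subtracted, untreated membranes set to 100%. In parallel, membranes were incubated 15 min at 20°C with 4 × 10^5 c.p.m. 125I-peptide, then 15 min with BS3 crosslinker, in the presence of increasing unlabelled peptide. After 100,000 g reisolation, SDS gel, and gamma counting of the excised band.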

[3] = system: pp60v-src binding to plasma membranes (src receptor); assay: Competition of pp60v-src membrane binding by peptides or polypeptides; set-up: species or system vole
Procedure, shortened: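 1T cell P100 membranes incubated with [35S]methionine-labelled, reticulocyte-lysate-translated protein plus increasing myristylated N-terminal peptides, including Lys→Asn or Arg variants. Nonmyristylated peptide served as control. Incubation 30 min at 20°C, then ultracentrifugation at 100,000 g. Gel slices counted by scintillation. Pellet without membranes subtracted; binding to untreated membranes normalised to 100%.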

[4] = system: plasma membrane-enriched fractions (P100) from vole cells; membrane-bound src receptor; assay: In vitro membrane binding of in vitro translated src proteins; details: for decrease in membrane-binding capacity versus wild type: P100 membranes from normal vole cells, average of three experiments, Fig. 5
myristyl transferase = assay: Efficiency of myristylation on translation in reticulocyte lysate; type: biochemical; details: rabbit reticulocyte lysate; densitometry; normalized to pp60v-src = 1; Table II
Procedure, shortened: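 Constructs translated in rabbit reticulocyte lysate for 90 min at 30°C, with either 0.4 µCi/µl [35S]methionine or 0.7 µCi/µl [3H]myristic acid. Products resolved by SDS gel; myristate-to-methionine incorporation ratio expressed relative to wild-type.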

[5] = system: pp60v-src binding to plasma membranes (src receptor); details: previous experiments; ref Resh, 1989; cited from earlier work
NIH3T3 cells [6] = assay: Transformation: morphology and growth in soft agar; type: cell-based
Procedure, shortened: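 NIH3T3 cells transduced with PLJ retroviral vector carrying src or chimera, or with vector alone. G418-resistant clones expanded, then morphology examined by phase-contrast microscopy. Growth in soft agar scored +/− per clone.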

NIH3T3 cells [7] = assay: Subcellular fractionation and immunofluorescence of G418-resistant NIH3T3 clones; type: cell-based; details: for Percent association with cell fraction P1 / Percent association with cell fraction P100: percentage of total src kinase activity; for Percent association with cell fraction P1: 1,000-g pellet; for Percent association with cell fraction P100: 100,000-g pellet
Procedure, shortened: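 G418-resistant NIH3T3 clones (retroviral transfer) labelled 1 h with 50 µCi/ml [35S]methionine. Cells lysed by hypotonic Dounce homogenisation and spun into a 1,000 g pellet (P1), a 100,000 g pellet (P100) and S100. Fractions adjusted to kinase buffer, immunoprecipitated with anti-p60 serum, and subjected to in vitro kinase assay. Analysed by SDS-PAGE and scintillation counting; each fraction given as percent of total kinase activity.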

[8] = peptide at 340 μM, 1T cell P100 membranes, Fig. 2

For GSSKSKPKDPSY [MGYsrc], the “kin-src polypeptide released from the membrane by MGYsrc” value ([1]; from the shape of the binding curve in Fig. 2) was roughly 75%, the “inhibition of binding of the del 15-263 polypeptide” value ([2]; increasing MGYsrc, vole cell P100 membranes, Fig. 6) was 80-90% and the Ki ([2]; read-out: Ki for membrane binding of del 15-263, vole P100 membranes, Fig. 7) was 35 µM. The “maximum inhibition of pp60v-src binding” value ([3]; competition never complete, on average, Figs. 2 and 4) was 50-60%.
For “GQ1WTTPLY [myristylated gag peptide, reference compound]”, the “effect on the binding of kin-src” value ([1]; data not shown) was “did not have a significant effect”.
In the case of “v-src N5+9: mutant of v-src in which both lysines 5 and 9 were converted to asparagine”, the “decrease in membrane-binding capacity versus wild type” value (from here on “decrease”) [4] is reported as ~ 60% and the “Relative incorporation [3H]myristate/[35S]methionine” value (“Relative incorporation” for short) (myristyl transferase) is reported as 0.93.
For “v-src N5: mutant of v-src in which lysine 5 has been converted to asparagine”, the “decrease” value [4] was 30% and the “Relative incorporation” value (myristyl transferase) was 0.99.
In the case of GNAAAAKKY [8 mer], the “inhibition of pp60v-src binding” value [5] is given as “failed to detect inhibition” and the “inhibition of membrane binding of kin-src” value ([1]; peptide at 92 μM) is given as 35%.
With “v-src N9: mutant of v-src in which lysine 9 has been converted to asparagine” the “decrease” value [4] was 45% and the “Relative incorporation” value (myristyl transferase) was 0.98.
For GSSKSKPKDPSY [GYsrc], the “inhibition of kin-src membrane binding” value [1, 8] was 10-20% and the “inhibition of pp60v-src membrane binding” value [3, 8] was 10-20%.
In the case of “pp60v-src: protein product of the v-src gene of Rous sarcoma virus; NH2 terminus M G S S K S K P K D P S Q R”, the “morphology of expressing cells” value (NIH3T3 cells [6]; G418-resistant clonal populations, phase contrast, Fig. 3) is reported as “fully transformed”, the “growth in soft agar” value (NIH3T3 cells [6]; G418-resistant clones, Table III prints + for all four clones of each) is reported as “capable of growth in soft agar” and the “Percent association with cell fraction P1” value (NIH3T3 cells [7]; clone 1) is reported as 43%. For the same substance, the “Percent association with cell fraction P100” value (NIH3T3 cells [7]; clone 1) was 47%, the “Percent association with cell fraction P1” value (NIH3T3 cells [7]; clone 2) was 32% and the “Percent association with cell fraction P100” value (NIH3T3 cells [7]; clone 2) was 61%. The “Percent association with cell fraction P1” value (NIH3T3 cells [7]; clone 3) was 17%, the “Percent association with cell fraction P100” value (NIH3T3 cells [7]; clone 3) was 67% and the “Percent association with cell fraction P1” value (NIH3T3 cells [7]; clone 4) was 34%. For the same substance, the “Percent association with cell fraction P100” value (NIH3T3 cells [7]; clone 4) was 57%, the “polypeptide membrane associated in vivo” value (NIH3T3 cells [7]; hypotonic lysis and differential centrifugation, Table III) was 80-90% and the “subcellular localization in vivo” value (NIH3T3 cells [7]; indirect immunofluorescence and cellular fractionation) was “punctate membrane staining”. For the same substance, the “competition of radiolabeled kin-src binding by polypeptide” value ([1]; equimolar or submolar concentrations of in vitro translated polypeptide, data not shown) was “readily com- peted” and the “ratio of src protein in the pellet fraction +Mbs/-Mbs” value ([4]; 1T membranes (P100), 30 min at 20°C, average of four experiments, Fig. 1) was 3.2.
